Measured values reported in ChEMBL document CHEMBL4130443, “Targeting breast cancer stem cells by novel HDAC3-selective inhibitors” (Eur J Med Chem, 2017).
pIC50: −log10 of the molar value. Active and inactive are the calls of the source. No cut-off for these calls is given here.

Experiments:
[1] = target: Histone deacetylase 3/Nuclear receptor corepressor 2 (HDAC3/NCoR2) (Homo sapiens, UniProt O15379); experiment: Inhibition of human HDAC3/NCOR2 using p53 (379 to 382 residues) derived fluorogenic peptide RHKKAc; assay type: protein-complex assay
[2] = target: T1, Histone deacetylase 8 (Homo sapiens) (UniProt Q9BY41); experiment: Inhibition of human HDAC8 at 1 uM using p53 (379 to 382 residues) derived fluorogenic peptide RHKAcKAc
T1 sequence (whole entry): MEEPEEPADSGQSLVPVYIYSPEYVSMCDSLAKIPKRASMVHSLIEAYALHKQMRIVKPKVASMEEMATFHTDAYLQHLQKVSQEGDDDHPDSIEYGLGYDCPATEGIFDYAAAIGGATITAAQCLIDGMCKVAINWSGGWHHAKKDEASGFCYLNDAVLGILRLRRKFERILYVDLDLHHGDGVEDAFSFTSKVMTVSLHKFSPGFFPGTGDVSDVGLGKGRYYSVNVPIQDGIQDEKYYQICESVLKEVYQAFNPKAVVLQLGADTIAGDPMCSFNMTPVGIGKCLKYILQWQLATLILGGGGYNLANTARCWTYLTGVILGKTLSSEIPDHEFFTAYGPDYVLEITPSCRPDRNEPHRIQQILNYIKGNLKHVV
In short: (§1)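 Isoform profiling run by a commercial vendor with compounds at 1 µM. Values are percent inhibition, each the average of two determinations.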

Histone deacetylase 2 [3] = target: T2, Histone deacetylase 2 (Homo sapiens, UniProt Q92769); experiment: Inhibition of human HDAC2 at 1 uM using p53 (379 to 382 residues) derived fluorogenic peptide RHKKAc; in short: as §1
[4] = target: Histone deacetylase 3/Nuclear receptor corepressor 2 (HDAC3/NCoR2) (Homo sapiens) (UniProt O15379+Q9Y618); experiment: Inhibition of human HDAC3/NCOR2 at 1 uM using p53 (379 to 382 residues) derived fluorogenic peptide RHKKAc; assay type: protein-complex assay; in short: as §1
Histone deacetylase 2 [5] = target: T2, Histone deacetylase 2; experiment: Inhibition of human HDAC2 using p53 (379 to 382 residues) derived fluorogenic peptide RHKKAc
[6] = target: Histone deacetylase 4 (Homo sapiens) (UniProt P56524); experiment: Inhibition of human HDAC4 at 1 uM using Boc-Lys(trifluoroacetyl)-AMC substrate; in short: as §1
[7] = target: T3, Protein deacetylase HDAC6 (Homo sapiens) (UniProt Q9UBN7); experiment: Inhibition of human HDAC6 at 1 uM using p53 (379 to 382 residues) derived fluorogenic peptide RHKKAc; in short: as §1
T3 sequence (whole entry): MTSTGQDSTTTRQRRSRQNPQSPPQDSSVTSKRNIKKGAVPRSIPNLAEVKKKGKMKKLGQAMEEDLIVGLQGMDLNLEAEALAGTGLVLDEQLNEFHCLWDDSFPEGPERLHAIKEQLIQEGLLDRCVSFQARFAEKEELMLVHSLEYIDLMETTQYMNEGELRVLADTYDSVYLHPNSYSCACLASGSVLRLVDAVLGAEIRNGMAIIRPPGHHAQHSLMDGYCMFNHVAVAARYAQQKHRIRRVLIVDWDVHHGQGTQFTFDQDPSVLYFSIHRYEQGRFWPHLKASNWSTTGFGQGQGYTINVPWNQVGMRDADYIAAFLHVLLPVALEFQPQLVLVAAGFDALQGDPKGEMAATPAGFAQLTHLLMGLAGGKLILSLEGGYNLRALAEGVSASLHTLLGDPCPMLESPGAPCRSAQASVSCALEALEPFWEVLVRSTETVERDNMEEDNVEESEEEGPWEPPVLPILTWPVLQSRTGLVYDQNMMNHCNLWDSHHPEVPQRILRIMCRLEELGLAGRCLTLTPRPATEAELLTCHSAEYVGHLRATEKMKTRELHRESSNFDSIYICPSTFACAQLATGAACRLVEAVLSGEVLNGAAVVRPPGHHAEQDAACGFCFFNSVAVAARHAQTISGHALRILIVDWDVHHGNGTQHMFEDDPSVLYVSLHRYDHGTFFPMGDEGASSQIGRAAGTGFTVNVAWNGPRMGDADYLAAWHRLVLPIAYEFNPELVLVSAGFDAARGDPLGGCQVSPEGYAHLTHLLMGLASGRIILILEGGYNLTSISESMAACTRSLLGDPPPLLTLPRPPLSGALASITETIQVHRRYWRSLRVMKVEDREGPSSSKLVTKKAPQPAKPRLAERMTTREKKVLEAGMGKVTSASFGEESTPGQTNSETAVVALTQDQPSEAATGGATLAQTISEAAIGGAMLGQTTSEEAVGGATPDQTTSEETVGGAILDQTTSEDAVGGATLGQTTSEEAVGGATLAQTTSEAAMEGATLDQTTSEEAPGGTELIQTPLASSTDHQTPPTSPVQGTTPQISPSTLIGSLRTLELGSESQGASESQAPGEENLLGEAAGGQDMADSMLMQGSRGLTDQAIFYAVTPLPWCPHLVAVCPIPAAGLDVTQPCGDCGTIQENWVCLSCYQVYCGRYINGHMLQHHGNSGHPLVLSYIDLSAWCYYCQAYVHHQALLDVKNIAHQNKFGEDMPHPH

Histone deacetylase 1 [8] = target: T4, Histone deacetylase 1 (Homo sapiens, UniProt Q13547); experiment: Inhibition of human HDAC1 using p53 (379 to 382 residues) derived fluorogenic peptide RHKKAc
[9] = target: Histone deacetylase 5 (Homo sapiens) (UniProt Q9UQL6); experiment: Inhibition of human HDAC5 at 1 uM using Boc-Lys(trifluoroacetyl)-AMC substrate; in short: as §1
Histone deacetylase 1 [10] = target: T4, Histone deacetylase 1; experiment: Inhibition of human HDAC1 at 1 uM using p53 (379 to 382 residues) derived fluorogenic peptide RHKKAc; in short: as §1
Homo sapiens = organism: Homo sapiens; experiment: Selectivity index, ratio of IC50 for human HDAC1 to IC50 for human HDAC3
[11] = target: Histone deacetylase 3 (Homo sapiens) (UniProt O15379); experiment: Inhibition of HDAC3 in human MDA-MB-231 cells assessed as reduction in beta-catenin expression at 0.5 to 5 uM by immunoblotting; assay type: cell-based
In short: (§2)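 Monolayer cells treated in 5% FBS at graded concentrations. Lysed in SDS/EDTA/Tris pH 8.1 buffer, equal protein immunoblotted with primary antibodies 1:1000 overnight at 4°C. Detected by ECL for phospho-Akt, β-catenin and histone H3 pan/H3K9 acetylation.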

[12] = target: Histone deacetylase 3 (Homo sapiens) (UniProt O15379); experiment: Inhibition of HDAC3 in human MDA-MB-231 cells assessed as increase in histone H3 acetylation at 0.5 to 5 uM by immunoblotting; assay type: cell-based; in short: as §2
[13] = target: Histone deacetylase 3 (Homo sapiens) (UniProt O15379); experiment: Inhibition of HDAC3 in human MDA-MB-231 cells assessed as reduction in Akt phosphorylation at 0.5 to 5 uM by immunoblotting; assay type: cell-based; in short: as §2
MDA-MB-231 [14] = experiment: Effect on beta-catenin mRNA expression in human MDA-MB-231 cells at 0.5 to 5 uM by RT-PCR method; assay type: cell-based; conditions: mda-mb-231, 5 µM
In short: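 Monolayer cells treated at graded concentrations. Total RNA isolated with TRIzol. β-catenin mRNA assessed by RT-PCR with β-actin as reference.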

MDA-MB-231 [15] = experiment: Inhibition of colony formation of human MDA-MB-231 cells incubated for 48 hrs by crystal violet staining based assay; conditions: MDA-MB-231, 48 h
MDA-MB-231 [16] = experiment: Growth inhibition of human MDA-MB-231 cells incubated for 48 to 72 hrs by crystal violet staining based assay; assay type: functional, cell-based
In short: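 Cells plated at 5000/well and left overnight, then treated in 5% FBS for 24, 48 and 72 h. Washed with PBS, stained 20 min with 0.5% crystal violet in 20% methanol, stain solubilized in 2% SDS, absorbance read at 550. Growth inhibition calculated as (1-Nt/Nc) x 100 against vehicle wells. N = 6.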

MDA-MB-231 [17] = experiment: Cytotoxicity in human MDA-MB-231 cells assessed as reduction in cell viability incubated for 24 to 72 hrs by MTT assay; assay type: functional, cell-based
In short: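 MDA-MB-231 seeded 5,000 cells/well with 10% FBS, left overnight, then exposed to agents in 5% FBS for 24, 48 and 72 h. MTT added for 1 h, dye dissolved in DMSO, absorbance at 560 nm. Viability given as percent of the matching vehicle-treated control. N = 6.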

MDA-MB-231 [18] = experiment: Inhibition of mammosphere formation of human MDA-MB-231 cells incubated for 7 days; conditions: MDA-MB-231, 168 h
[19] = target: T3, Protein deacetylase HDAC6 (Homo sapiens); experiment: Inhibition of HDAC6 in human MDA-MB-231 cells assessed as increase in histone H3K9 acetylation at 0.1 to 2.5uM incubated for 48 hrs by Western blot method; assay type: cell-based; conditions: in the assay text read “tubulin acetylation” for “histone H3K9 acetylation”
In short: (§3)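 Cells treated 48 h at the indicated concentrations, with a reference HDAC inhibitor at 0.25 µM as positive control on each blot. Lysed in 1% SDS, 10 mM EDTA, 50 mM Tris-HCl pH 8.1 with protease/phosphatase inhibitors, then sonicated. Equal protein by SDS-PAGE on nitrocellulose. Primary antibodies 1:1000 overnight at 4°C, HRP secondary, ECL. Blots for pan-H3 and H3K9 acetylation, tubulin acetylation and Notch1.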

[20] = target: T1, Histone deacetylase 8 (Homo sapiens); experiment: Inhibition of HDAC8 in human MDA-MB-231 cells assessed as reduction in Notch1 expression at 0.1 to 2.5uM incubated for 48 hrs by Western blot method; assay type: cell-based; in short: as §3
[21] = target: T5, Histone deacetylase (Homo sapiens) (UniProt Q13547+O15379+Q9UBN7+Q92769+Q9UQL6+Q8WUI4+Q9BY41+Q96DB2+P56524+Q9UKV0+Q969S8); experiment: Inhibition of HDAC in human MDA-MB-231 cells assessed as increase in histone H3 acetylation at 0.1 to 2.5uM incubated for 48 hrs by Western blot method; assay type: cell-based; in short: as §3
[22] = target: T5, Histone deacetylase (Homo sapiens); experiment: Inhibition of HDAC in human MDA-MB-231 cells assessed as increase in histone H3K9 acetylation at 0.1 to 2.5uM incubated for 48 hrs by Western blot method; assay type: cell-based; in short: as §3
[23] = target: T1, Histone deacetylase 8 (Homo sapiens); experiment: Inhibition of HDAC8 in human MDA-MB-231 cells assessed as reduction in Notch1 expression at 0.25 uM incubated for 48 hrs by Western blot method; assay type: cell-based; in short: as §3
[24] = target: T3, Protein deacetylase HDAC6 (Homo sapiens); experiment: Inhibition of HDAC6 in human MDA-MB-231 cells assessed as increase in histone H3K9 acetylation at 0.25 uM incubated for 48 hrs by Western blot method; assay type: cell-based; conditions: in the assay text read “tubulin acetylation” for “histone H3K9 acetylation”; in short: as §3
[25] = target: T1, Histone deacetylase 8 (Homo sapiens); experiment: Inhibition of HDAC8 in human MDA-MB-231 cells assessed as reduction in Notch1 expression at 2.5uM incubated for 48 hrs by Western blot method; assay type: cell-based; in short: as §3

T2 sequence (Q92769 whole entry, the tested form may be a part): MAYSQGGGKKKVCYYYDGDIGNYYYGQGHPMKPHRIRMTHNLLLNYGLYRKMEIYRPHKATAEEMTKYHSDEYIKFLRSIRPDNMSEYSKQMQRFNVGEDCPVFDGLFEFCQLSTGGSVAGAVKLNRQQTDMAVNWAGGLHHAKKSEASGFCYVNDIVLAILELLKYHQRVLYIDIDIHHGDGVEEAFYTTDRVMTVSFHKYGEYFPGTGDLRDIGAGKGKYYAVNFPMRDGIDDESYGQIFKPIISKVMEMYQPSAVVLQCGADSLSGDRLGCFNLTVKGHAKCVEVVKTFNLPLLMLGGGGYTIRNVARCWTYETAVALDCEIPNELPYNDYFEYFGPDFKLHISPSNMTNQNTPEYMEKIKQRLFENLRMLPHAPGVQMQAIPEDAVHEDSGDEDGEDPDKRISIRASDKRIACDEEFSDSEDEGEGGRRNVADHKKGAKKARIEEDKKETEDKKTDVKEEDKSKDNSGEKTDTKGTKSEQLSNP
Sequence of Histone deacetylase 5 (Homo sapiens) (Q9UQL6 whole entry, the tested form may be a part): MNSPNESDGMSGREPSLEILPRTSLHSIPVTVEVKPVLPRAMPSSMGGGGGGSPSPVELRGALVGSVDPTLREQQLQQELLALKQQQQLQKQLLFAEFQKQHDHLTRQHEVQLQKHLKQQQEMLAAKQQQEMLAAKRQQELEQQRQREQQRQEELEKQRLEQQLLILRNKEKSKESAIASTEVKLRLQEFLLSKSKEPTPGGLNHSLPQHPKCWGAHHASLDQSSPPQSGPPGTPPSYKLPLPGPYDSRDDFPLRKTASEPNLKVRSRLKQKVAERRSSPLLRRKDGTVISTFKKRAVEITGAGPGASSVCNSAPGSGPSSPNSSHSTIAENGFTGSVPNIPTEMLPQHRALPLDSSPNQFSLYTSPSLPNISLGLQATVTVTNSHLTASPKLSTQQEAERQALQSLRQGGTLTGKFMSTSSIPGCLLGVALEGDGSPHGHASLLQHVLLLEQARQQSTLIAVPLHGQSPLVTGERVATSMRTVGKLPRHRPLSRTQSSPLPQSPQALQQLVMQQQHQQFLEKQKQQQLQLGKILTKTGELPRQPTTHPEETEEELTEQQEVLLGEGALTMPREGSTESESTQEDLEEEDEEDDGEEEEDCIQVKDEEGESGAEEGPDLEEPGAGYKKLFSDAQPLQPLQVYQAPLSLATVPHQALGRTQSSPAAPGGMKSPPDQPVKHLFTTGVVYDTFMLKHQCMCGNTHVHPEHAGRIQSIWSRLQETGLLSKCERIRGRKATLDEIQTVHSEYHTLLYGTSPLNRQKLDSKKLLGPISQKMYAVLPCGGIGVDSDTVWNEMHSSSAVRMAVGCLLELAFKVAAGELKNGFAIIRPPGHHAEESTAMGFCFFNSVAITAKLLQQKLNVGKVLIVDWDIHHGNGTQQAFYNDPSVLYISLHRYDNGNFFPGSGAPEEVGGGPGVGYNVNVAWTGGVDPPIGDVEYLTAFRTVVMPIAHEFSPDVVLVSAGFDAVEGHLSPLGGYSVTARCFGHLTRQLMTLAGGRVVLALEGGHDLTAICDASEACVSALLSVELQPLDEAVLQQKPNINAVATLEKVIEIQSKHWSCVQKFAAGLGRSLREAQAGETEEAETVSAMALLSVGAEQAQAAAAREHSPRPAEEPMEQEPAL
Sequence of Histone deacetylase 4 (Homo sapiens) (P56524 whole entry, the tested form may be a part): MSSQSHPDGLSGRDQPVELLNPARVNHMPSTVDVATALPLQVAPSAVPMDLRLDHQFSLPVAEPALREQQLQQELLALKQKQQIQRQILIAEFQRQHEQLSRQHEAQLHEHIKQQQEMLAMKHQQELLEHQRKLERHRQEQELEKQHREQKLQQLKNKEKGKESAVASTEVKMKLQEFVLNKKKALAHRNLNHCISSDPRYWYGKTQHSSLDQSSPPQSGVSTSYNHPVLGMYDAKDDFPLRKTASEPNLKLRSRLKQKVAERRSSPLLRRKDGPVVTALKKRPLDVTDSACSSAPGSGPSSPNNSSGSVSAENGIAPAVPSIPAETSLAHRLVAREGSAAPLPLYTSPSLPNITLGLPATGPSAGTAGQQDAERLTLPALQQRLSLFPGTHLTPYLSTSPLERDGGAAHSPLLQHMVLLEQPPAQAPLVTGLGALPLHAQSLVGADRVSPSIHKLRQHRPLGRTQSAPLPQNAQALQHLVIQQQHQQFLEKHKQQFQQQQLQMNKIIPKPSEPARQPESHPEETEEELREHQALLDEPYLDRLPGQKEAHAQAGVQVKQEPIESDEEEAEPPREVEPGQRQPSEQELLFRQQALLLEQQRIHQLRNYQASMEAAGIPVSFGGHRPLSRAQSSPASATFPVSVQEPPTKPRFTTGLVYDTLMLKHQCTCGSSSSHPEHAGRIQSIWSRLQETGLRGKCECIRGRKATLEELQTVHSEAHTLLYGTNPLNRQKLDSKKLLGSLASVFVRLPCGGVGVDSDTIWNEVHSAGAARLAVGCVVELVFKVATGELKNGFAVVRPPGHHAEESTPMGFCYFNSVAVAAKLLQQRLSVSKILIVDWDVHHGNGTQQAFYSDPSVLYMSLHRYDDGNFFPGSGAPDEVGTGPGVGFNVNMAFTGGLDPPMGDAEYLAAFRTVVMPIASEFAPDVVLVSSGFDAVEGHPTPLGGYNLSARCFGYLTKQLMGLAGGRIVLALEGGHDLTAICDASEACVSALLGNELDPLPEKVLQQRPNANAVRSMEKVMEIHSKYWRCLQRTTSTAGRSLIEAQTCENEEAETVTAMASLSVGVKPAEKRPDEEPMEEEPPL
T4 sequence (Q13547 whole entry, the tested form may be a part): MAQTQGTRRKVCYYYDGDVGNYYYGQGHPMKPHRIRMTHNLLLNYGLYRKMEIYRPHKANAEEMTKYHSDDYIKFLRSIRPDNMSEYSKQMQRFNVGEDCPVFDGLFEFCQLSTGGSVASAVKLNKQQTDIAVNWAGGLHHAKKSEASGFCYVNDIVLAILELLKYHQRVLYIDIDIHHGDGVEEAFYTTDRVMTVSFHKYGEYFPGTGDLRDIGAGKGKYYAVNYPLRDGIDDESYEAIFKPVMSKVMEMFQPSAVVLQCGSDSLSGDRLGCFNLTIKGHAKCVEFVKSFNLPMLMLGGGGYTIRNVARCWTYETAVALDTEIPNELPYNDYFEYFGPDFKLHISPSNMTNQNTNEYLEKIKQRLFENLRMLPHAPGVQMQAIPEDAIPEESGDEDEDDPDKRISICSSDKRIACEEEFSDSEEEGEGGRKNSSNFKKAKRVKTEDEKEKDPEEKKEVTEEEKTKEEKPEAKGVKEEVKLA
Sequence of Histone deacetylase 3 (Homo sapiens) (O15379 whole entry): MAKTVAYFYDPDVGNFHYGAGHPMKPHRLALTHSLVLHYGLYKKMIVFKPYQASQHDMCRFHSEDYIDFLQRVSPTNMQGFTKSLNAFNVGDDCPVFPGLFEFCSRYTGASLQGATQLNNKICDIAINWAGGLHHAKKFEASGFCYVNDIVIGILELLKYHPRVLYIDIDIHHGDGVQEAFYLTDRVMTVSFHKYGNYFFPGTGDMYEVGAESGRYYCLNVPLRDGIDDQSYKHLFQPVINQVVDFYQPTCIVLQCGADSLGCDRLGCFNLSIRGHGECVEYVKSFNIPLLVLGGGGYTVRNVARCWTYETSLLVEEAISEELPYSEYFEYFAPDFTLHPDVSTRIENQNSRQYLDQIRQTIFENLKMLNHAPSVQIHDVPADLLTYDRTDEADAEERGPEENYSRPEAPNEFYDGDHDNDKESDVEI

SMILES | pIC50 [1] | inhibition [2] | inhibition (Histone deacetylase 2 [3]) | inhibition [4] | pIC50 (Histone deacetylase 2 [5]) | inhibition [6] | inhibition [7] | pIC50 (Histone deacetylase 1 [8]) | inhibition [9] | inhibition (Histone deacetylase 1 [10]) | Ratio IC50 (Homo sapiens) | inhibition [19] | also measured
CC(C)[C@@H](C(=O)Nc1ccc(C(=O)Nc2ccc(F)cc2N)cc1)c1ccccc1 | 6.00 | 6% | 26% | 78% | 5.74 | 0% | 0% | 5.92 | 0% | 42% | 1.2 | – | –
Nc1cc(F)ccc1NC(=O)c1ccc(NC(=O)Cc2ccccc2)cc1 | 6.74 | – | – | – | 5.49 | – | – | 5.64 | – | – | – | – | inhibition [11]: Dose-dependent effect; inhibition [12]: Dose-dependent effect; inhibition [13]: Dose-dependent effect; Activity (MDA-MB-231 [14]): Non-Toxic; pIC50 (MDA-MB-231 [15]): 6.00 to 6.30; pIC50 (MDA-MB-231 [16]): ≤ 5.00; pIC50 (MDA-MB-231 [17]): ≤ 5.00; pIC50 (MDA-MB-231 [18]): 6.00 to 6.30
CC(C)[C@@H](C(=O)Nc1ccc(C(=O)Nc2ccc(F)cc2N)nc1)c1ccccc1 | 7.10 | – | – | – | 5.96 | – | – | 6.28 | – | – | 6.5 | inactive | inhibition [20]: inactive
CC(C)[C@H](C(=O)Nc1ccc(C(=O)Nc2ccccc2N)cc1)c1ccccc1 | – | 7% | 31% | 30% | – | 0% | 20% | – | 0% | 55% | – | inactive | inhibition [20]: inactive; inhibition [21]: Active; inhibition [22]: Active
C[C@@H](C(=O)Nc1ccc(C(=O)Nc2ccc(F)cc2N)cc1)c1ccccc1 | 6.68 | – | – | – | 5.55 | – | – | 5.74 | – | – | 8.6 | – | –
CC(C)[C@H](C(=O)Nc1ccc(C(=O)NO)cc1)c1ccccc1 | – | 87% | 72% | 93% | – | 21% | 100% | – | 0% | 95% | – | – | inhibition [23]: Active; inhibition [24]: Active
CC(C)[C@@H](C(=O)Nc1ccc(C(=O)Nc2ccccc2N)cc1)c1ccccc1 | – | 38% | 57% | 76% | – | 9% | 16% | – | 9% | 80% | – | inactive | inhibition [25]: Active; inhibition [21]: Active; inhibition [22]: Active
